Measured values published in ChEMBL document CHEMBL1123755, “Conformationally defined adrenergic agents. 5. Resolution, absolute configuration, and pharmacological characterization of the enantiomers of 2-(5,6-dihydroxy-1,2,3,4-tetrahydro-1-naphthyl)imidazoline: a potent agonist at alpha-adrenoceptors” (J Med Chem, 1987).

Columns and labels:
[1] = target: T1, Adrenergic receptor alpha-1 (Rattus norvegicus, UniProt P15823+P23944+P43140); assay: Binding affinity for alpha-1 adrenergic receptor in rat liver using [3H]prazosin.
T1 sequence (P15823 whole entry): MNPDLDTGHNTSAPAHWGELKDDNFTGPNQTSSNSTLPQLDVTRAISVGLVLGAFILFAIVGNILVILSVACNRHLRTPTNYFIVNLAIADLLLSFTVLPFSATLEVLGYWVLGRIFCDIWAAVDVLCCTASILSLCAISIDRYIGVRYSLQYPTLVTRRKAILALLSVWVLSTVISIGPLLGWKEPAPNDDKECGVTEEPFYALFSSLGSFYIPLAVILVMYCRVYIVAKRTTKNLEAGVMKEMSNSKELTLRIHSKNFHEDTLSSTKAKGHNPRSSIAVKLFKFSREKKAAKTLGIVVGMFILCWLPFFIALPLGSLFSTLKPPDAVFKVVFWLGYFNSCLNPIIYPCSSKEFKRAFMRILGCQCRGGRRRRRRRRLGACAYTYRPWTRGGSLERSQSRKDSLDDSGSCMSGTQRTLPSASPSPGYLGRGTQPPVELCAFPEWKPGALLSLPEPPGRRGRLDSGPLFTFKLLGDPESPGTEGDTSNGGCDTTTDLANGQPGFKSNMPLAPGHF
T1 sequence (P23944 whole entry): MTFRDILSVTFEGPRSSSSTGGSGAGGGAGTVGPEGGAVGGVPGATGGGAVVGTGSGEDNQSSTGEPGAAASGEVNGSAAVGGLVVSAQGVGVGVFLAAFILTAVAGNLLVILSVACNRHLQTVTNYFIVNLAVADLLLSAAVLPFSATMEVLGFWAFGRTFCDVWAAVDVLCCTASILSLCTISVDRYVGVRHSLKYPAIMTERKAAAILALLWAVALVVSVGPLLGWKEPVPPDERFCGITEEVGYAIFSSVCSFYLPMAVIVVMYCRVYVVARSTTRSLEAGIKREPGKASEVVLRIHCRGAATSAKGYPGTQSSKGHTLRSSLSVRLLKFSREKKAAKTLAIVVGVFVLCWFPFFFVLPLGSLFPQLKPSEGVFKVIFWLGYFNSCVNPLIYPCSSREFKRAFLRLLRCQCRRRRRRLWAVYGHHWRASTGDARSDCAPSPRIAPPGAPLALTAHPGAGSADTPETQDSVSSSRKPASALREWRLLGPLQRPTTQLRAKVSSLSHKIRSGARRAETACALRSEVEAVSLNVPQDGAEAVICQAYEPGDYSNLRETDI
T1 sequence (P43140 whole entry): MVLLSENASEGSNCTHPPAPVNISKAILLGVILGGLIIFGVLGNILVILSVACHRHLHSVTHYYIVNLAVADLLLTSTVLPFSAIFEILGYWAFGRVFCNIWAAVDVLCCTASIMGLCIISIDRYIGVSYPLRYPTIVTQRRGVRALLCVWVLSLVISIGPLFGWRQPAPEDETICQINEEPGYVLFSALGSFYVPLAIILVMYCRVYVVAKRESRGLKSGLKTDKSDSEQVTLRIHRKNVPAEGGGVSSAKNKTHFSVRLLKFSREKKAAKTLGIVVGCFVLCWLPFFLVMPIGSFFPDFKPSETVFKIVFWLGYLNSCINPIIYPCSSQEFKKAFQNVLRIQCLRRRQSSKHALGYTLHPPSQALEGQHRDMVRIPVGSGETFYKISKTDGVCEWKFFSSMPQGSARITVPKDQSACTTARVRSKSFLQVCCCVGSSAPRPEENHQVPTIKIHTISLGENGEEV
Outline: (§1)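 Pooled male Sprague–Dawley rat liver membranes (50–150 µg/mL protein) in 50 mM Tris-HCl pH 7.7. [3H]prazosin, 50 min at 25 °C, 1.0 mL final volume; nonspecific binding with phentolamine 10⁻⁵ M. GF/B filtration, scintillation counting. At least four concentrations (10⁻¹⁰–10⁻³ M) run in duplicate; IC50 by logit plot; Ki by Cheng–Prusoff.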

[2] = Ratio of ED50 of norepinephrine to that in PBZ-DSV; format: functional
Outline: (§2)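 Dog saphenous vein strips in Krebs buffer (pH 7.40, 95% O2/5% CO2, 37 °C), 2 g preload, isometric contraction. After equilibration and maximal NE (10⁻⁴ M) contraction, washed 60 min, exposed to PBZ 10⁻⁷ M for 30 min, washed 60 min. Control cumulative NE curve, then after 45–60 min washout, cumulative agonist curve. Molar ED50; index = ED50 NE / ED50 compound; Emax as % of NE maximum.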

[3] = E max value expressed as percent maximum response of the tissue(PBZ-DSV) to norepinephrine; outline: as §2
[4] = Ratio of ED50 of norepinephrine to that in rabbit aorta.; format: functional
Outline: (§3)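 Helical rabbit aortic strip in 10-mL bath of Krebs buffer (pH 7.4, 37 ± 0.5 °C), 2 g initial tension, force-transducer contraction. Cumulative dose–response to NE (10⁻⁸ to 10⁻³ M), each dose to plateau. Washed every 10–15 min for 60–90 min and reset to 2 g before the test compound series. Molar ED50; index = ED50 NE / ED50 compound; Emax as % of NE maximum.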

[5] = E max value expressed as percent maximum response of the tissue(rabbit aorta) to norepinephrine; format: tissue-based; outline: as §3
[6] = target: T2, Adrenergic receptor alpha-2 (Rattus norvegicus, UniProt P22086+P19328+P22909); assay: Binding affinity for alpha-2 adrenergic receptor in rat cortex using [3H]rauwolscine.
T2 sequence (P22086 whole entry): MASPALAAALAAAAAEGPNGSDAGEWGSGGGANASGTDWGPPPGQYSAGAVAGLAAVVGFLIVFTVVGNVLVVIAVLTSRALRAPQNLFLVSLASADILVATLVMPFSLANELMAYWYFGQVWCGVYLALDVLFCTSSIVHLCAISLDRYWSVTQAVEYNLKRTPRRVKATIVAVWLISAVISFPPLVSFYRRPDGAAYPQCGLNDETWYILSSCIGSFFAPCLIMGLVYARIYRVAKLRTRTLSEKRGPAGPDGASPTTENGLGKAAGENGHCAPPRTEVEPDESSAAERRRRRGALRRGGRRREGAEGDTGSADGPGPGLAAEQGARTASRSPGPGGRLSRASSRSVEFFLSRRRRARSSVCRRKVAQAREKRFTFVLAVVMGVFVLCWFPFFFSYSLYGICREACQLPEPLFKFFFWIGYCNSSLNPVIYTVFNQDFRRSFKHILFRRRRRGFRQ
T2 sequence (P19328 whole entry): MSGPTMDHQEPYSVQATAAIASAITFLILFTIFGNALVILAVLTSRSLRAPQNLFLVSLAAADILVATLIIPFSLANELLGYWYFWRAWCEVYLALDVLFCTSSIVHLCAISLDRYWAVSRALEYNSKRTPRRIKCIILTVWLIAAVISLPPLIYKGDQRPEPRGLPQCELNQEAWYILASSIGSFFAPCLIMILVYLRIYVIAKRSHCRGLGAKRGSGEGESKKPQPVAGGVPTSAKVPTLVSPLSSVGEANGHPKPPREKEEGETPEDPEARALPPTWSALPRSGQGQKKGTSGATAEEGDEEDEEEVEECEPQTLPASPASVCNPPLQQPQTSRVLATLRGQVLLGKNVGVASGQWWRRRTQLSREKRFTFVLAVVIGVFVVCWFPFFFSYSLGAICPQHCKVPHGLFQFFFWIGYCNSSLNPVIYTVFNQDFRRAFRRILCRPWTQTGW
T2 sequence (P22909 whole entry): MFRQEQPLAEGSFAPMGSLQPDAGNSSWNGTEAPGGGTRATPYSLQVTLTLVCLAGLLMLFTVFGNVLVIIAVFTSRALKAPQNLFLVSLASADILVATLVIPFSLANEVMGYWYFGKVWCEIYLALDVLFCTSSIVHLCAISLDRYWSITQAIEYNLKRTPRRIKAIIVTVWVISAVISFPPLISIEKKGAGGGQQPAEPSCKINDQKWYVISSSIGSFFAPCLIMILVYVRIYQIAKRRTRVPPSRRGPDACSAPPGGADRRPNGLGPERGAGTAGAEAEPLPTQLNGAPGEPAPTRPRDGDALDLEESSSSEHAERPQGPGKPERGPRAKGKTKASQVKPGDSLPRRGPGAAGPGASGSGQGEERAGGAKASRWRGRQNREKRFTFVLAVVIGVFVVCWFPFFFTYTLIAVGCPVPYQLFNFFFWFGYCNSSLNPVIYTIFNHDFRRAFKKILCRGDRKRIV
Outline: as §1, with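 “cerebral cortex” for “liver”, “[3H]rauwolscine, 2 h” for “[3H]prazosin, 50 min”, “0” for “25”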

SMILES | Ki [1] | Index [2] | E max [3] | Index [4] | E max [5] | Ki [6]
Oc1ccc2c(c1O)CCC[C@@H]2C1=NCCN1 | 817 nM | 15.4 | 74 | 1 | 94 | 28 nM
Oc1ccc2c(c1O)CCC[C@H]2C1=NCCN1 | 523 nM | 248 | 102 | 29 | 128 | 0.55 nM
Oc1ccc2c(c1O)CCCC2C1=NCCN1 (racemic) |  | 184 | 102 | 13 | 114 | 
